Experimental data reported in ChEMBL document CHEMBL1121364, “Nucleoside conjugates as potential antitumor agents. 3. Synthesis and antitumor activity of 1-(beta-D-arabinofuranosyl)cytosine conjugates of corticosteroids” (1980).

Columns and labels:
[1] = test system: L1210; assay: Antitumor activity in the mice with intraperitoneal implanted L1210 lymphoid leukemia at the dose of 18 and 27.7 mg/kg/day x 5 was determined as mean survival of treated group compared to untreated; 13/9; format: functional, Mus musculus
Procedure, shortened: (§1)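 C3D2F1/J female mice (C3H/HeJ female × DBA/2J male), groups of six to eight, average weight 25 g. Inoculated ip with 1 × 10^6 L1210 ascites cells taken from DBA/2Ha donor mice bearing 3-5 day old tumors. Compounds were dissolved in 0.154 N NaOH, neutralized with 0.154 N HCl (final 0.9% NaCl), and given ip daily for 5 days from 24 h post-implant. Median survival T/C; ILS = (T/C − 1) × 100; 30-day survivors counted.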

[2] = test system: L1210; assay: Antitumor activity in the mice with intraperitoneal implanted L1210 lymphoid leukemia at the dose 18 and 27.7 mg/kg/day x 5 was determined as Survival time in days; Range is 9-17 days; format: functional, Mus musculus
Procedure, shortened: (§2)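 Female C3D2F1/J mice (C3H/HeJ × DBA/2J), groups of six to eight, average weight 25 g. Each mouse got 1 × 10^6 L1210 ascites cells ip, taken from DBA/2Ha donor mice bearing 3-5 day tumors. Compound was dissolved in 0.154 N NaOH and neutralized with 0.154 N HCl (final 0.9% NaCl). Dosed ip daily ×5, starting 24 h after implant. Recorded body weight change on day 8, survival range, median survival and 30-day survivors. ILS = (T/C − 1) × 100.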

[3] = test system: L1210; assay: Antitumor activity in the mice with intraperitoneal implanted L1210 lymphoid leukemia at the dose of 9.2 and 13.2 mg/kg/day x 5 was determined as mean survival of treated group compared to untreated; 15/11; format: functional, Mus musculus
[4] = test system: L1210; assay: Antitumor activity in the mice with intraperitoneal implanted L1210 lymphoid leukemia at the dose 9.2 and 13.2 mg/kg/day x 5 was determined as Survival time in days; Range is 11-28 days; format: functional, Mus musculus; procedure, shortened: as §1
[5] = test system: L1210; assay: Antitumor activity in the mice with intraperitoneal implanted L1210 lymphoid leukemia at the dose 9.2 and 13.2 mg/kg/day x 5 was determined and number of animals survived on 30 th day were reported; 0/6; format: functional, Mus musculus; procedure, shortened: as §1
[6] = test system: L1210; assay: Antitumor activity in mice with intraperitoneal implanted L1210 lymphoid leukemia at the dose 18 and 27.7 mg/kg/day x 5 was determined as weight change (g/mouse) on 8th day; format: functional
Procedure, shortened: (§3)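 C3D2F1/J female mice (C3H/HeJ × DBA/2J), groups of six to eight, average 25 g, inoculated ip with 1 × 10^6 L1210 ascites cells taken from DBA/2Ha donor mice carrying 3-5 day tumors. Compound dissolved in 0.154 N NaOH, then neutralized with 0.154 N HCl to give 0.9% NaCl. Given ip daily for 5 consecutive days starting 24 h after implantation. Body weight change per mouse recorded on day 8.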

[7] = test system: L1210; assay: Antitumor activity in mice with intraperitoneal implanted L1210 lymphoid leukemia at the dose 9.2 and 13.2 mg/kg/day x 5 was determined as weight change (g/mouse) on 8th day; format: functional; procedure, shortened: as §3
[8] = test system: L1210; assay: Antitumor activity in the mice with intraperitoneal implanted L1210 lymphoid leukemia at the dose 18 and 27.7 mg/kg/day x 5 was determined and number of animals survived on 30 th day were reported; 0/8; format: functional, Mus musculus; procedure, shortened: as §2
[9] = test system: L1210; assay: Antitumor activity in the mice with intraperitoneal implanted L1210 lymphoid leukemia at the dose 18 and 27.7 mg/kg/day x 5 was determined as percentage increase in the life span as compared with control tumor bearers; format: functional, Mus musculus; procedure, shortened: as §2
[10] = test system: L1210; assay: Antitumor activity in the mice with intraperitoneal implanted L1210 lymphoid leukemia at the dose 9.2 and 13.2 mg/kg/day x 5 was determined as percentage increase in the life span as compared with control tumor bearers; format: functional, Mus musculus; procedure, shortened: as §1

Molecule `C[C@H]1C[C@@H]2[C@H]([C@@H](O)C[C@@]3(C)[C@H]2CC[C@]3(O)C(=O)CO)[C@@]2(C)C=CC(=O)C=C12.Nc1ccn([C@@H]2O[C@H](CO)[C@@H](O)[C@@H]2O)c(=O)n1` has a T/C [1] of 13, a Survival time [2] of 9 days and a T/C [3] of 15. It also gave a Survival time [4] of 11 days, a Survivors [5] of 0 and a Weight change [6] of -1.38 g mouse-1. For the same molecule, the Weight change [7] was -2.38 g mouse-1, the Survivors [8] was 0 and the ILS [9] was 44%. The ILS [10] was 36%.
